ChEMBL document CHEMBL1795202, “An investigation of phenylthiazole antiflaviviral agents” (Bioorg Med Chem, 2011)
Calls of active or inactive are those of the source. The calls are words filed in the database; no cut-off is given here.

What was measured:
[1] = test system: Yellow fever virus; assay: Antiviral activity against luciferase reporting full length Yellow fever virus infected in BHK15 cells assessed as reduction in virus infectivity ncubated at 50 uM at 37 degC for 36 hrs by luciferase reporter gene assay; assay type: functional; conditions: BHK15, 36 h
[2] = Toxicity against uninfected BHK cells assessed as growth inhibition incubated at 37 degC for 36 hrs by XTT assay; assay type: cell-based, Mesocricetus auratus; conditions: hamster
Procedure, shortened: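 Confluent BHK-15 cells were exposed to serial dilutions of compound (DMSO stocks) for ~36 h at 37 °C, 5% CO2. Medium was then replaced, and XTT substrate was added for 2 h at 37 °C before reading OD450. Values were compared with 1% DMSO-treated cells to calculate GI50.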

[3] = test system: Yellow fever virus; assay: microbe, parasite or virus in culture; assay type: functional, organism-based; conditions: BHK15, 36 h
[4] = Therapeutic index, ratio of GI50 for uninfected BHK cells to EC50 for luciferase reporting full length Yellow fever virus; assay type: cell-based; conditions: hamster, read-out: TI
Procedure, shortened: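 TI is GI50 in uninfected BHK cells (XTT, ~36 h) divided by EC50. EC50 was estimated by nonlinear regression against DMSO-treated infected cells.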

[5] = target: T1, Luciferin 4-monooxygenase (Luciola lateralis) (UniProt Q01158); assay: Inhibition of firefly luciferase expressed in BHK15 cells transfected with luciferase-pcDNA3 incubated at 37 degC for 20 hrs by luciferase reporter gene assay; assay type: cell-based; conditions: Aquatica lateralis
T1 sequence (whole entry): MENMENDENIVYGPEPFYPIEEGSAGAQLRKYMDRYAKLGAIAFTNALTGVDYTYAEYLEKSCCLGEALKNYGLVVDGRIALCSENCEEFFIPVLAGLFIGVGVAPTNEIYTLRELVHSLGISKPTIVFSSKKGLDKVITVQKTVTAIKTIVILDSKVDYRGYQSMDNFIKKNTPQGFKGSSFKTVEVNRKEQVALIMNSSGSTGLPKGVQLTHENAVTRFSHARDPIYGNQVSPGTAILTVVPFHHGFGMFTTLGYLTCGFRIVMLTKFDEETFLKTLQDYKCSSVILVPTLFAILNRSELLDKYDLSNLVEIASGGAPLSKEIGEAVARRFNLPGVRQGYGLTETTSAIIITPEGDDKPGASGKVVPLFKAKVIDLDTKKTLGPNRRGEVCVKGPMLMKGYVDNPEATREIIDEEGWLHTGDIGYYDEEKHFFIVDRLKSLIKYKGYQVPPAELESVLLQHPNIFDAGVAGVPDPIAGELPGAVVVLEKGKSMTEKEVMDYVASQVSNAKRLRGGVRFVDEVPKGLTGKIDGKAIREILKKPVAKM
Procedure, shortened: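 BHK-15 cells grown to confluency, transfected with firefly luciferase-pcDNA3 plasmid by Lipofectamine; complexes removed at 3 h and replaced with medium holding serial compound dilutions from DMSO stock; 37 °C, 5% CO2, 20 h. Cells lysed and luminescence read with firefly luciferase substrate; signal compared with 1% DMSO-treated cells. Controls: uninfected, infected, DMSO-treated.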

**Q.** Which inhibition at 50 µM [1] does the source give for `COC(=O)c1sc(-c2ccc(Cl)c(Cl)c2)nc1C(Br)Br` here?
**A.** Its inhibition at 50 µM is 42.2%.

**Q.** Which results are given for `CCCCc1ccc(-c2nc(C)c(C(C)=O)s2)cc1`?
**A.** inhibition at 50 µM [1]: 99.8%; GI50 at 36 h [2]: 59.4 µM; EC50 [3]: 10.1 µM; selectivity ratio [4]: 6

**Q.** Which inhibition at 50 µM [1] does the source give for `COC(=O)c1sc(-c2ccc3ccccc3c2)nc1C(Br)Br` here?
**A.** Its inhibition at 50 µM is 26%.

**Q.** Which inhibition at 50 µM [1] does the source give for `CCCCc1ccc(-c2nc(C)c(C(=O)SC)s2)cc1` here?
**A.** Its inhibition at 50 µM is 94.1%.

**Q.** And the GI50 at 36 h [2]?
**A.** The GI50 at 36 h was 46.5 µM.

**Q.** And the EC50 [3]?
**A.** The EC50 was 45.6 µM.

**Q.** What about the selectivity ratio [4] of the same compound?
**A.** Its selectivity ratio is 1.

**Q.** For `COC(=O)c1sc(-c2ccc(Br)cc2)nc1C`, which inhibition at 50 µM [1] is on record?
**A.** The inhibition at 50 µM was < 50%.

**Q.** With `COC(=O)c1sc(-c2ccc(F)cc2)nc1C` as the compound, how does the inhibition at 50 µM [1] read?
**A.** Its inhibition at 50 µM is < 50%.

**Q.** For `COC(=O)c1sc(-c2ccccc2F)nc1C`, which inhibition at 50 µM [1] is on record?
**A.** Its inhibition at 50 µM is < 50%.

**Q.** Which inhibition at 50 µM [1] does the source give for `COC(=O)c1sc(-c2ccc(F)cc2)nc1C(Br)Br` here?
**A.** Its inhibition at 50 µM is < 50%.

**Q.** For `COC(=O)c1sc(-c2ccccc2Br)nc1C(Br)Br`, which inhibition at 50 µM [1] is on record?
**A.** The inhibition at 50 µM was < 50%.

**Q.** For `Nc1ccccc1SCc1csc(-c2ccc(Cl)cc2)n1`, which GI50 at 36 h [2] is on record?
**A.** Its GI50 at 36 h is 61 µM.

**Q.** And the selectivity ratio [4]?
**A.** The selectivity ratio was 2.

**Q.** For `COC(=O)c1sc(-c2ccccc2Cl)nc1C(Br)Br`, which inhibition at 50 µM [1] is on record?
**A.** Its inhibition at 50 µM is < 50%.

**Q.** What does the source list for `COC(=O)c1sc(-c2ccc(Br)cc2)nc1C(Br)Br`?
**A.** inhibition at 50 µM [1]: 81.9%; GI50 at 36 h [2]: 408 µM; EC50 [3]: 3.3 µM; selectivity ratio [4]: 121

**Q.** With `COC(=O)c1sc(-c2ccccc2Cl)nc1C` as the compound, how does the inhibition at 50 µM [1] read?
**A.** The inhibition at 50 µM was < 50%.

**Q.** For `COC(=O)c1sc(-c2ccc(Cl)c(Cl)c2)nc1C`, which inhibition at 50 µM [1] is on record?
**A.** The inhibition at 50 µM was -8.2%.

**Q.** Which inhibition at 50 µM [1] does the source give for `CCCCc1ccc(-c2nc(C)c(/C(C)=N/NC(=N)N)s2)cc1` here?
**A.** The inhibition at 50 µM was 99.2%.

**Q.** What about the GI50 at 36 h [2] of the same compound?
**A.** The GI50 at 36 h was 353 µM.

**Q.** And the EC50 [3]?
**A.** Its EC50 is 2.4 µM.

**Q.** What about the selectivity ratio [4] of the same compound?
**A.** The selectivity ratio was 147.

**Q.** And the inhibition [5]?
**A.** The inhibition was “inactive”.

**Q.** What does the source list for `CCCCc1ccc(-c2nc(C)c(C(=O)O)s2)cc1`?
**A.** inhibition at 50 µM [1]: 83.2%; GI50 at 36 h [2]: 366 µM; EC50 [3]: 203 µM

**Q.** For `COC(=O)c1sc(-c2cccc(Br)c2)nc1C`, which inhibition at 50 µM [1] is on record?
**A.** The inhibition at 50 µM was < 50%.

**Q.** For `COC(=O)c1sc(-c2ccc(C(F)(F)F)cc2)nc1C(Br)Br`, which inhibition at 50 µM [1] is on record?
**A.** The inhibition at 50 µM was 91%.

**Q.** What about the GI50 at 36 h [2] of the same compound?
**A.** The GI50 at 36 h was 262 µM.

**Q.** And the EC50 [3]?
**A.** Its EC50 is 10.6 µM.

**Q.** What about the selectivity ratio [4] of the same compound?
**A.** The selectivity ratio was 26.

**Q.** What does the source list for `CCCc1ccc(-c2nc(C)c(C(=O)OC)s2)cc1`?
**A.** inhibition at 50 µM [1]: 83.2%; GI50 at 36 h [2]: 499 µM; EC50 [3]: 34.3 µM; selectivity ratio [4]: 12

**Q.** Which inhibition at 50 µM [1] does the source give for `COC(=O)c1sc(-c2ccc(OC)cc2)nc1C(Br)Br` here?
**A.** The inhibition at 50 µM was < 50%.

**Q.** With `COC(=O)c1sc(-c2ccccc2F)nc1C(Br)Br` as the compound, how does the inhibition at 50 µM [1] read?
**A.** The inhibition at 50 µM was < 50%.

**Q.** Which results are given for `CCCCCc1ccc(-c2nc(C)c(C(=O)OC)s2)cc1`?
**A.** inhibition at 50 µM [1]: 98.6%; GI50 at 36 h [2]: 41.5 µM; EC50 [3]: 38.9 µM; selectivity ratio [4]: 1.1

**Q.** Which inhibition at 50 µM [1] does the source give for `COC(=O)c1sc(Cc2ccccc2)nc1C` here?
**A.** The inhibition at 50 µM was -23.8%.

**Q.** For `COC(=O)c1sc(Cc2ccc(Cl)cc2)nc1C`, which inhibition at 50 µM [1] is on record?
**A.** Its inhibition at 50 µM is -6.5%.

**Q.** With `CCCCc1ccc(-c2nc(C)c(C(=O)OC)s2)cc1` as the compound, how does the inhibition at 50 µM [1] read?
**A.** The inhibition at 50 µM was 91.9%.

**Q.** What about the GI50 at 36 h [2] of the same compound?
**A.** Its GI50 at 36 h is 63.1 µM.

**Q.** And the EC50 [3]?
**A.** Its EC50 is 2.8 µM.

**Q.** What about the selectivity ratio [4] of the same compound?
**A.** The selectivity ratio was 22.

**Q.** With `COC(=O)c1sc(-c2ccccc2)nc1C` as the compound, how does the inhibition at 50 µM [1] read?
**A.** The inhibition at 50 µM was < 50%.

**Q.** For `COC(=O)c1sc(-c2cccc(Br)c2)nc1C(Br)Br`, which inhibition at 50 µM [1] is on record?
**A.** Its inhibition at 50 µM is 93%.

**Q.** What about the GI50 at 36 h [2] of the same compound?
**A.** Its GI50 at 36 h is 26.5 µM.

**Q.** And the EC50 [3]?
**A.** Its EC50 is 26 µM.

**Q.** And the selectivity ratio [4]?
**A.** The selectivity ratio was 1.

**Q.** Which inhibition at 50 µM [1] does the source give for `COC(=O)c1sc(-c2ccccc2)nc1C(Br)Br` here?
**A.** Its inhibition at 50 µM is < 50%.

**Q.** Which inhibition at 50 µM [1] does the source give for `COC(=O)c1sc(-c2ccc(C(C)(C)C)cc2)nc1C` here?
**A.** Its inhibition at 50 µM is < 50%.

**Q.** For `COC(=O)c1sc(-c2ccccc2Br)nc1C`, which inhibition at 50 µM [1] is on record?
**A.** Its inhibition at 50 µM is < 50%.

**Q.** For `COC(=O)c1sc(-c2ccc(OC)cc2)nc1C`, which inhibition at 50 µM [1] is on record?
**A.** The inhibition at 50 µM was < 50%.
